From ChEMBL document CHEMBL4138171, “Design, synthesis and biological evaluation of novel aryldiketo acids with enhanced antibacterial activity against multidrug resistant bacterial strains” (Eur J Med Chem, 2018)

Test system: Enterococcus faecalis
Assay: Antibacterial activity against Enterococcus faecalis NCTC 12697 after 16 hrs by microdilution method
Assay type: functional
Details: NCTC 12697, 16 h
In short: (§1)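 Broth microdilution in cation-adjusted Mueller-Hinton broth (20 mg/l Ca2+, 10 mg/L Mg2+), inoculum 5×10^5 CFU/mL. Compounds from DMSO stocks, final DMSO <1%, tested over 0.12–128 µg/ml. Incubated 37 °C and read visually after 16 h. MIC is the lowest concentration with no visible growth, determined at least twice and converted to µmol/L.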

Structure (SMILES)	MIC
CCCCc1ccc(C(=O)/C=C(\O)C(=O)O)cc1	129 µM
COc1cccc(C(=O)/C=C(\O)C(=O)O)c1	> 128 µg/mL
O=C(O)/C(O)=C/C(=O)c1cccc(Br)c1	> 128 µg/mL
O=C(O)c1cn(C2CC2)c2cc(N3CCNCC3)c(F)cc2c1=O [CIPROFLOXACIN]	1.5 µM
C[C@H]1COc2c(N3CCN(C)CC3)c(F)cc3c(=O)c(C(=O)O)cn1c23 [LEVOFLOXACIN]	1.4 µM
CCn1cc(C(=O)O)c(=O)c2cc(F)c(N3CCNCC3)cc21 [NORFLOXACIN]	6.3 µM

Test system: Bacillus subtilis
Assay: Antibacterial activity against Bacillus subtilis NCTC 10400 after 16 hrs by microdilution method
Assay type: functional
Details: NCTC 10400, 16 h
In short: as §1

Structure (SMILES)	MIC [µg/mL]
CCCCc1ccc(C(=O)/C=C(\O)C(=O)O)cc1	> 128
COc1cccc(C(=O)/C=C(\O)C(=O)O)c1	> 128
O=C(O)/C(O)=C/C(=O)c1cccc(Br)c1	> 128

Test system: Staphylococcus aureus
Assay: Antibacterial activity against methicillin-sensitive Staphylococcus aureus NCTC 12981 after 16 hrs by microdilution method
Assay type: functional
Details: NCTC 12981, 16 h
In short: as §1

Structure (SMILES)	MIC
CC(C)c1cc(C(C)C)c(C(=O)CCC(=O)O)c(C(C)C)c1	> 128 µg/mL
CC(=O)c1cc(C2CCCCC2)ccc1C1CCCCC1	450 µM
O=C(O)CCC(=O)c1cc(C2CCCCC2)ccc1C1CCCCC1	94 µM
CCCCc1ccc(C(=O)/C=C(\O)C(=O)O)cc1	258 µM
COc1cccc(C(=O)/C=C(\O)C(=O)O)c1	> 128 µg/mL
O=C(O)/C(O)=C/C(=O)c1cccc(Br)c1	> 128 µg/mL
O=C(O)CCC(=O)c1ccc(-c2ccccc2)cc1 [FENBUFEN]	> 128 µg/mL

Test system: Staphylococcus aureus
Assay: Antibacterial activity against methicillin-resistant Staphylococcus aureus NCTC 13373 after 16 hrs by microdilution method
Assay type: functional
Details: NCTC 13373, 16 h
In short: (§2)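 Broth microdilution in cation-adjusted Mueller-Hinton broth (20 mg/l Ca2+, 10 mg/L Mg2+), inoculum 5×10^5 CFU/mL. Compounds in DMSO, solvent under 1% in well, tested over 0.12-128 µg/ml. […] Each determined at least twice; values converted to µmol/L.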

Structure (SMILES)	MIC
CC(C)c1cc(C(C)C)c(C(=O)CCC(=O)O)c(C(C)C)c1	> 128 µg/mL
CC(=O)c1cc(C2CCCCC2)ccc1C1CCCCC1	450 µM
O=C(O)CCC(=O)c1cc(C2CCCCC2)ccc1C1CCCCC1	94 µM
CCCCc1ccc(C(=O)/C=C(\O)C(=O)O)cc1	258 µM
COc1cccc(C(=O)/C=C(\O)C(=O)O)c1	> 128 µg/mL
O=C(O)/C(O)=C/C(=O)c1cccc(Br)c1	> 128 µg/mL
O=C(O)CCC(=O)c1ccc(-c2ccccc2)cc1 [FENBUFEN]	> 128 µg/mL

Test system: Staphylococcus aureus
Assay: Antibacterial activity against Norfloxacin-resistant Staphylococcus aureus 1199B over-expressing NorA after 16 hrs by microdilution method
Assay type: functional
Details: not given
In short: as §2

Structure (SMILES)	MIC
O=C(O)/C(O)=C/C(=O)c1ccc(-c2ccccc2)cc1	477 µM
CC(C)(C)c1ccc(C(=O)/C=C(\O)C(=O)O)cc1	1030 µM
CC(C)c1ccc(C(C)C)c(C(=O)/C=C(\O)C(=O)O)c1	232 µM
CC(C)c1cc(C(C)C)c(C(=O)CCC(=O)O)c(C(C)C)c1	> 128 µg/mL
CC(=O)c1cc(C2CCCCC2)ccc1C1CCCCC1	450 µM
O=C(O)CCC(=O)c1cc(C2CCCCC2)ccc1C1CCCCC1	47 µM
CC(C)c1ccc(C(=O)/C=C(\O)C(=O)O)c(C(C)C)c1	232 µM
CCCCc1ccc(C(=O)/C=C(\O)C(=O)O)cc1	258 µM
CCc1cc(CC)c(C(=O)/C=C(\O)C(=O)O)c(CC)c1	116 µM
O=C(O)/C(O)=C/C(=O)c1ccccc1	> 2660 µM
COc1cccc(C(=O)/C=C(\O)C(=O)O)c1	> 128 µg/mL
O=C(O)/C(O)=C/C(=O)c1cccc(Br)c1	> 128 µg/mL
O=C(O)CCC(=O)c1ccc(-c2ccccc2)cc1 [FENBUFEN]	> 128 µg/mL
C[C@H]1COc2c(N3CCN(C)CC3)c(F)cc3c(=O)c(C(=O)O)cn1c23 [LEVOFLOXACIN]	5.53 µM
COc1c(N2C[C@@H]3CCCN[C@@H]3C2)c(F)cc2c(=O)c(C(=O)O)cn(C3CC3)c12 [MOXIFLOXACIN]	0.62 µM
CCn1cc(C(=O)O)c(=O)c2cc(F)c(N3CCNCC3)cc21 [NORFLOXACIN]	106 µM

Test system: Staphylococcus aureus
Assay: Antibacterial activity against erythromycin-resistant Staphylococcus aureus RN4220 after 16 hrs by microdilution method
Assay type: functional
Details: RN4220, 16 h
In short: as §2

Structure (SMILES)	MIC
O=C(O)/C(O)=C/C(=O)c1ccc(-c2ccccc2)cc1	> 128 µg/mL
CC(C)(C)c1ccc(C(=O)/C=C(\O)C(=O)O)cc1	> 128 µg/mL
CC(C)c1ccc(C(C)C)c(C(=O)/C=C(\O)C(=O)O)c1	464 µM
CC(C)c1cc(C(C)C)c(C(=O)CCC(=O)O)c(C(C)C)c1	> 128 µg/mL
CC(=O)c1cc(C2CCCCC2)ccc1C1CCCCC1	225 µM
O=C(O)CCC(=O)c1cc(C2CCCCC2)ccc1C1CCCCC1	47 µM
CC(C)c1ccc(C(=O)/C=C(\O)C(=O)O)c(C(C)C)c1	232 µM
CCCCc1ccc(C(=O)/C=C(\O)C(=O)O)cc1	258 µM
CCc1cc(CC)c(C(=O)/C=C(\O)C(=O)O)c(CC)c1	232 µM
COc1cccc(C(=O)/C=C(\O)C(=O)O)c1	> 128 µg/mL
O=C(O)/C(O)=C/C(=O)c1cccc(Br)c1	> 128 µg/mL
O=C(O)c1cn(C2CC2)c2cc(N3CCNCC3)c(F)cc2c1=O [CIPROFLOXACIN]	0.76 µM
O=C(O)CCC(=O)c1ccc(-c2ccccc2)cc1 [FENBUFEN]	> 128 µg/mL
C[C@H]1COc2c(N3CCN(C)CC3)c(F)cc3c(=O)c(C(=O)O)cn1c23 [LEVOFLOXACIN]	0.69 µM
COc1c(N2C[C@@H]3CCCN[C@@H]3C2)c(F)cc2c(=O)c(C(=O)O)cn(C3CC3)c12 [MOXIFLOXACIN]	0.31 µM
CCn1cc(C(=O)O)c(=O)c2cc(F)c(N3CCNCC3)cc21 [NORFLOXACIN]	> 128 µg/mL

Test system: Staphylococcus aureus
Assay: Antibacterial activity against Staphylococcus aureus EMRSA-15 after 16 hrs by microdilution method
Assay type: functional
Details: EMRSA-15, 16 h
In short: as §1

Structure (SMILES)	MIC
O=C(O)/C(O)=C/C(=O)c1ccc(-c2ccccc2)cc1	> 128 µg/mL
CC(C)(C)c1ccc(C(=O)/C=C(\O)C(=O)O)cc1	> 128 µg/mL
CC(C)c1ccc(C(C)C)c(C(=O)/C=C(\O)C(=O)O)c1	232 µM
CC(C)c1cc(C(C)C)c(C(=O)CCC(=O)O)c(C(C)C)c1	> 128 µg/mL
CC(=O)c1cc(C2CCCCC2)ccc1C1CCCCC1	225 µM
O=C(O)CCC(=O)c1cc(C2CCCCC2)ccc1C1CCCCC1	94 µM
CC(C)c1ccc(C(=O)/C=C(\O)C(=O)O)c(C(C)C)c1	232 µM
CCCCc1ccc(C(=O)/C=C(\O)C(=O)O)cc1	258 µM
CCc1cc(CC)c(C(=O)/C=C(\O)C(=O)O)c(CC)c1	232 µM
COc1cccc(C(=O)/C=C(\O)C(=O)O)c1	> 128 µg/mL
O=C(O)/C(O)=C/C(=O)c1cccc(Br)c1	> 128 µg/mL
O=C(O)CCC(=O)c1ccc(-c2ccccc2)cc1 [FENBUFEN]	> 128 µg/mL
CCn1cc(C(=O)O)c(=O)c2cc(F)c(N3CCNCC3)cc21 [NORFLOXACIN]	3.3 µM

Test system: Staphylococcus aureus
Assay: Antibacterial activity against tetracycline/methicillin-resistant Staphylococcus aureus XU212 after 16 hrs by microdilution method
Assay type: functional
Details: XU212, 16 h
In short: as §2

Structure (SMILES)	MIC
O=C(O)/C(O)=C/C(=O)c1ccc(-c2ccccc2)cc1	> 128 µg/mL
CC(C)(C)c1ccc(C(=O)/C=C(\O)C(=O)O)cc1	> 128 µg/mL
CC(C)c1ccc(C(C)C)c(C(=O)/C=C(\O)C(=O)O)c1	464 µM
CC(C)c1cc(C(C)C)c(C(=O)CCC(=O)O)c(C(C)C)c1	> 128 µg/mL
CC(=O)c1cc(C2CCCCC2)ccc1C1CCCCC1	225 µM
O=C(O)CCC(=O)c1cc(C2CCCCC2)ccc1C1CCCCC1	47 µM
CC(C)c1ccc(C(=O)/C=C(\O)C(=O)O)c(C(C)C)c1	464 µM
CCCCc1ccc(C(=O)/C=C(\O)C(=O)O)cc1	258 µM
CCc1cc(CC)c(C(=O)/C=C(\O)C(=O)O)c(CC)c1	232 µM
COc1cccc(C(=O)/C=C(\O)C(=O)O)c1	> 128 µg/mL
O=C(O)/C(O)=C/C(=O)c1cccc(Br)c1	> 128 µg/mL
O=C(O)CCC(=O)c1ccc(-c2ccccc2)cc1 [FENBUFEN]	> 128 µg/mL
CCn1cc(C(=O)O)c(=O)c2cc(F)c(N3CCNCC3)cc21 [NORFLOXACIN]	> 128 µg/mL

Test system: Escherichia coli
Assay: Antibacterial activity against Escherichia coli NCTC 12241 after 16 hrs by microdilution method
Assay type: functional
Details: NCTC 12241, 16 h
In short: as §1

Structure (SMILES)	MIC [µg/mL]
O=C(O)/C(O)=C/C(=O)c1ccc(-c2ccccc2)cc1	> 128
CC(C)(C)c1ccc(C(=O)/C=C(\O)C(=O)O)cc1	> 128
CC(C)c1ccc(C(C)C)c(C(=O)/C=C(\O)C(=O)O)c1	> 128
CC(C)c1cc(C(C)C)c(C(=O)CCC(=O)O)c(C(C)C)c1	> 128
CC(=O)c1cc(C2CCCCC2)ccc1C1CCCCC1	> 128
O=C(O)CCC(=O)c1cc(C2CCCCC2)ccc1C1CCCCC1	> 128
CC(C)c1ccc(C(=O)/C=C(\O)C(=O)O)c(C(C)C)c1	> 128
CCCCc1ccc(C(=O)/C=C(\O)C(=O)O)cc1	> 128
CCc1cc(CC)c(C(=O)/C=C(\O)C(=O)O)c(CC)c1	> 128
O=C(O)/C(O)=C/C(=O)c1ccccc1	> 128
COc1cccc(C(=O)/C=C(\O)C(=O)O)c1	> 128
O=C(O)/C(O)=C/C(=O)c1cccc(Br)c1	> 128
O=C(O)CCC(=O)c1ccc(-c2ccccc2)cc1 [FENBUFEN]	> 128

Test system: Staphylococcus aureus
Assay: Potency index, ratio of norfloxacin MIC to test compound MIC for Norfloxacin-resistant Staphylococcus aureus 1199B over-expressing NorA
Assay type: functional
Details: not given

Structure (SMILES)	Ratio
CCc1cc(CC)c(C(=O)/C=C(\O)C(=O)O)c(CC)c1	10
